Measured values as given in ChEMBL document CHEMBL2375220, “Bispyrimidines as potent histamine H(4) receptor ligands: delineation of structure-activity relationships and detailed H(4) receptor binding mode” (J Med Chem, 2013).
pKi: −log10 of the molar value. Converted amounts (≈) assume the structure as drawn. Each block holds one molecule with its values, some of them ahead of it.

Assays:
[1] = Half life in mouse liver microsomes; type: ADME, Microsome
[2] = Half life in human liver microsomes; type: ADME, Microsome
[3] = Aqueous solubility of the compound at pH 6.8 by automated polarized light microscopy analysis; type: physicochemical
Procedure, shortened: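 Aqueous solubility at pH 6.8, measured by precipitation from DMSO solution and reported in μg/mL.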

Histamine H4 receptor [4] = molecular target: T1, Histamine H4 receptor (Homo sapiens, UniProt Q9H3N8); assay: Displacement of [3H]histamine displacement from human recombinant histamine H4 receptor expressed in […] cells after 45 mins; type: cell-based, SK-N-MC
Histamine H4 receptor [5] = molecular target: T1, Histamine H4 receptor; assay: Displacement of [3H]histamine displacement from human histamine H4 receptor expressed in […] cells after 60 mins; type: cell-based, SK-N-MC
Procedure, shortened: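 Affinity at the human H4 receptor, from displacement of [3H]histamine binding. Reported as pKi, the mean ± SEM of at least three independent determinations.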

SMILES: CC(C)CNc1cc(N2CCN(C)CC2)nc(N)n1
- half-life [1]: 4 min
- half-life [2]: > 120 min
- solubility [3]: > 64 µg/mL
- pKi (Histamine H4 receptor [4]): 8.50

SMILES: CC(C)CNc1cc(NCCNc2cc(-c3ccccc3)nc(N)n2)ncn1
- pKi (Histamine H4 receptor [5]): 6.30

SMILES: Nc1nccc(NCCNC(=O)c2cc3ccccc3[nH]2)n1
- pKi (Histamine H4 receptor [5]): 5.90

SMILES: CN(CCNc1ccnc(N)n1)C(=O)c1cc2cc(Cl)ccc2[nH]1
- pKi (Histamine H4 receptor [5]): 5.50

SMILES: CN(CCNc1ccnc(N)n1)C(=O)c1cc2ccccc2[nH]1
- pKi (Histamine H4 receptor [5]): 5.00

SMILES: Nc1nccc(NCCNc2ccnc(N)n2)n1
- pKi (Histamine H4 receptor [5]): 6.10

SMILES: Nc1nc(NCCNc2cc(-c3ccccc3)nc(N)n2)cc(-c2ccccc2)n1
- pKi (Histamine H4 receptor [5]): 6.00

SMILES: CC(C)CCc1cc(NCCNc2cc(-c3ccccc3)nc(N)n2)nc(N)n1
- pKi (Histamine H4 receptor [5]): 6.40

SMILES: CC(C)CNc1cc(NCCNc2cc(-c3ccccc3)nc(N)n2)nc(N)n1
- pKi (Histamine H4 receptor [5]): 5.50

SMILES: Nc1nc(NCCNc2ccncn2)cc(-c2ccccc2)n1
- pKi (Histamine H4 receptor [5]): 5.70

SMILES: Nc1nc(Cl)cc(NCCNc2cc(-c3ccccc3)nc(N)n2)n1
- pKi (Histamine H4 receptor [5]): 5.60

SMILES: CC(C)CCc1cc(NCCNc2cc(Cl)nc(N)n2)nc(N)n1
- pKi (Histamine H4 receptor [5]): 6.20

SMILES: CC(C)CNc1nc(NCCNc2ccnc(N)n2)cc(-c2ccccc2)n1
- pKi (Histamine H4 receptor [5]): 5.90

SMILES: CC(C)CNc1cc(NCCNc2ccnc(N)n2)ncn1
- pKi (Histamine H4 receptor [5]): 6.00

SMILES: CC(C)CCc1cc(N2CCN(C)CC2)nc(N)n1
- half-life [1]: < 2 min
- half-life [2]: 61 min
- solubility [3]: > 62 µg/mL
- pKi (Histamine H4 receptor [4]): 8.50

SMILES: Nc1nccc(NCCNc2cc(-c3ccccc3)nc(N)n2)n1
- pKi (Histamine H4 receptor [4]): 8.10

SMILES: CN1CCN(c2cc(-c3ccccc3)nc(N)n2)CC1
- half-life [1]: 4 min
- half-life [2]: 43 min
- solubility [3]: 61 µg/mL (≈ 226 µM)
- pKi (Histamine H4 receptor [4]): 8.10

SMILES: CN1CCN(c2cc(-c3ccc(Cl)cc3)nc(N)n2)CC1
- pKi (Histamine H4 receptor [4]): 8.50

SMILES: CN1CCN(C(=O)c2cc3cc(Cl)ccc3[nH]2)CC1 [JNJ-7777120]
- half-life [1]: 2 min
- half-life [2]: > 45 min
- solubility [3]: 58 µg/mL (≈ 209 µM)

Second part, the molecule after the results:

- pKi (Histamine H4 receptor [5]): 7.40
- half-life [1]: 23 min
- half-life [2]: 101 min
- solubility [3]: > 84 µg/mL
SMILES: CC(C)CNc1cc(N(C)CCNc2ccnc(N)n2)nc(N)n1

- pKi (Histamine H4 receptor [5]): 8.00
- half-life [1]: 8 min
- half-life [2]: 82 min
- solubility [3]: > 83 µg/mL
SMILES: CC(C)CCc1cc(N(C)CCNc2ccnc(N)n2)nc(N)n1

- pKi (Histamine H4 receptor [5]): 7.50
SMILES: CC(C)CNc1nccc(NCCN(C)c2cc(-c3ccccc3)nc(N)n2)n1

- pKi (Histamine H4 receptor [5]): 7.10
SMILES: CN(CCNc1cc(-c2ccccc2)nc(N)n1)c1ccnc(N)n1

- pKi (Histamine H4 receptor [5]): 6.50
SMILES: Nc1nccc(NCCNC(=O)c2cc3cc(Cl)ccc3[nH]2)n1

- pKi (Histamine H4 receptor [5]): 7.10
SMILES: CC(C)CNc1cc(NCCNc2ccnc(N)n2)nc(N)n1

- pKi (Histamine H4 receptor [5]): 7.60
- half-life [1]: 18 min
- half-life [2]: > 120 min
- solubility [3]: > 79 µg/mL
SMILES: CC(C)CCc1cc(NCCNc2ccnc(N)n2)nc(N)n1

- pKi (Histamine H4 receptor [5]): 8.20
- half-life [1]: 9 min
- half-life [2]: 51 min
- solubility [3]: > 76 µg/mL
SMILES: Nc1nccc(NCCNc2cc(-c3cccc(Cl)c3)nc(N)n2)n1

- pKi (Histamine H4 receptor [5]): 7.40
SMILES: Cc1nccc(NCCNc2cc(-c3ccccc3)nc(N)n2)n1

- pKi (Histamine H4 receptor [5]): 7.10
SMILES: CC(C)CNc1nccc(NCCNc2cc(-c3ccccc3)nc(N)n2)n1

- pKi (Histamine H4 receptor [5]): 7.30
SMILES: CC(C)CNc1nccc(NCCNc2cc(-c3cccc(Cl)c3)nc(N)n2)n1

- pKi (Histamine H4 receptor [5]): 7.10
SMILES: CC(C)CNc1nccc(NCCNc2ccnc(N)n2)n1

- pKi (Histamine H4 receptor [5]): 8.00
SMILES: CN(CCNc1ccnc(N)n1)c1cc(-c2ccccc2)nc(N)n1

- pKi (Histamine H4 receptor [5]): 7.30
SMILES: CC(C)CNc1nccc(NCCN(C)c2cc(-c3cccc(Cl)c3)nc(N)n2)n1
